The nature of assay [1]: inhibitors of TNFa-induced NFkB p65 translocation, primary screen, imaging, HUVEC, MLSMR starter and 10KST1 sets (AID 438;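 active = inhibition above 20% together with a positive visual image hit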;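 also: compound added about 3h40 before a 20 min TNFalpha stimulation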;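 as to inhibition: signal is the nuclear over cytoplasmic p65 intensity ratio per well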). The settings on record: HUVEC TNFa-induced p65 nuclear translocation; cell count: measured here: nuclei count (cytotoxicity indicator), at 2.08 µM; inhibition: at 2 µM, stronger effect = higher value, 0% TNFa-plus-vehicle, 100% no-TNFa wells.
Assay [2] is described as follows: endothelial E-selectin expression blockers – imaging, HUVEC, immunofluorescence, MLSMR starter and 10KST1 sets, primary screen (AID 487).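 As to inhibition: signal is fraction of cell area covered by stained E-selectin grains.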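 As to nuclei count: 100% = median nuclei count of all wells on the same plate.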 Particulars: HUVEC TNFalpha-induced E-selectin immunofluorescence imaging, at 2 µM; inhibition: stronger effect = higher value; nuclei count: measured here: cell number, toxicity.
The nature of assay [3]: Primary imaging screen for DUSP6 inhibitors that restore phospho-Erk in transfected HeLa cells, chemical complementation (AID 609;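 active = compounds giving at least 50% inhibition in the cell-based MKP-3 phosphatase rescue imaging test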;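 as to inhibition: phospho-Erk level distribution per well compared with pooled transfected vehicle control wells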). The settings on record: HeLa MKP-3 transfected, phospho-Erk imaging KS statistic, at 10 µM, cells stimulated with TPA for 15 min.
The target in assay [4] is Dual specificity protein phosphatase 6 (Homo sapiens) (UniProt Q16828). The description is as above. Particulars: HeLa MKP-3 transfected, phospho-Erk imaging KS statistic; at 10 µM; stronger effect = higher value; cells stimulated with TPA for 15 min.
Assay [5] concerns the target Voltage-gated potassium channel subunit beta-2 (Rattus norvegicus) (UniProt P62483). Description: inhibitors of rat Kvbeta2 reductase activity – biochemical, NADPH fluorescence, primary screen (AID 622;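 active = fluorescence slope higher than the sample average by over 3 SD, cut at about -0.22 in these data, passing the limit was not always enough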;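 also: slope of raw intensity against log time taken from 70 to 1610 s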). Particulars: recombinant KvBeta, 4-cyanobenzaldehyde reduction, at 10 µM, stronger effect = higher value.
The target is the same in assay [6]. Description: enhancers of rat Kvbeta2 NADPH turnover – biochemical, NADPH fluorescence, primary screen (AID 623;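 active = NADPH fluorescence slope more negative than the mean of all samples by about 3 SD, 99.7% confidence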;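 also: fluorescence intensity change per second fitted from 20 to 320 s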). Particulars: Recombinant KvBeta, NADPH fluorescence decrease slope, 10 min; at 10 µM; stronger effect = lower value.
For assay [7], the target named is Muscarinic acetylcholine receptor M4 (Homo sapiens) (UniProt P08173). Put plainly: M4-linked GIRK flux change, two-sided – cell-based, HEK293 M4/GIRK, thallium flux, BTC-AM, M4 allosteric agonist project, primary screen (AID 625;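 active = fluorescence slope after compound addition differing from the mean of all tested samples at 99.7% confidence, mostly higher but some lower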;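 also: thallium influx through GIRK channels coupled to M4 in HEK293 cells with BTC-AM dye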). Particulars: at 10 µM, actives lie on both sides. The essentials:
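System: HEK293 cells with M4 receptor and GIRK channels | Incubation: Cells overnight at 37 °C, BTC-AM loading 1 h, reads 2 min total | Technique: Kinetic BTC-AM fluorescence sampled at 1 Hz, 10 s pre-addition baseline | Measure: Post-addition slope, 15–24 s, of baseline-normalized fluorescence | Control set: Carbachol positive, DMSO negative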

Assay [8] can be described thus: inhibitors of larval lipid processing in zebrafish, primary screen, whole organism, PED6 fluorescence, gall bladder and intestine (AID 686;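 active = a full or partial loss of lipid-probe fluorescence in the fish gall bladder, intestine or both, judged by eye; inactive = no fluorescence loss, or compound toxic to the fish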;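 also: larvae 5 to 7 days old with five fish per well; signal comes from phospholipase A2 cleavage of quenched PED6 carried via bile; overnight exposure to compound and PED6 before scoring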). The settings on record: Zebrafish larvae PED6 lipid processing, fluorescence scoring; screened at 20 µM (by protocol). Summed up:
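Test system – live zebrafish larvae aged 5-7 days, whole organism · Buffer or medium – E3 fish medium · Reagent – quenched phospholipase substrate PED6, 100 nM final, ingested by larvae · Doses – 20 µM single dose · Incubation – overnight compound and PED6 incubation · Technique – visual fluorescence microscopy scoring of gall bladder, gut · Read-out basis – visual per-well fluorescence inhibition score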

A short description of assay [9]: loss of swimming-algae plug formation – whole organism, Chlamydomonas reinhardtii, WT vs cilia-less mutant, absorbance, 96-well, primary screen (AID 463189;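 active = inhibition at or above 50% relative to wild type and mutant plate controls; inactive = inhibition below 50%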;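 also: 0% = wild type cc124 cells in DMSO and 100% = ciliumless bld1 mutant cells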). The settings on record: Chlamydomonas reinhardtii gravitaxis, OD600 absorbance, 2 days; at 10 µM; stronger effect = higher value.
Where [10] appears, read: measured here: cell density z-score.
Setting [11] is: measured here: nuclear c-Myc green intensity z-score.
Where [12] appears, read: measured here: nuclear pErk red intensity z-score, stronger effect = higher value.

Active and inactive are the calls of the source.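 The calls were made as follows, unless noted: active = visually confirmed hit in the image check and inhibition above 20%; inconclusive = visually confirmed hit but inhibition not above 20%; inactive = no visual hit in the image check.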

The inhibition is the relative decrease from the control value, in per cent.

Chain of Muscarinic acetylcholine receptor M4 (Homo sapiens) (P08173 whole entry, looked up): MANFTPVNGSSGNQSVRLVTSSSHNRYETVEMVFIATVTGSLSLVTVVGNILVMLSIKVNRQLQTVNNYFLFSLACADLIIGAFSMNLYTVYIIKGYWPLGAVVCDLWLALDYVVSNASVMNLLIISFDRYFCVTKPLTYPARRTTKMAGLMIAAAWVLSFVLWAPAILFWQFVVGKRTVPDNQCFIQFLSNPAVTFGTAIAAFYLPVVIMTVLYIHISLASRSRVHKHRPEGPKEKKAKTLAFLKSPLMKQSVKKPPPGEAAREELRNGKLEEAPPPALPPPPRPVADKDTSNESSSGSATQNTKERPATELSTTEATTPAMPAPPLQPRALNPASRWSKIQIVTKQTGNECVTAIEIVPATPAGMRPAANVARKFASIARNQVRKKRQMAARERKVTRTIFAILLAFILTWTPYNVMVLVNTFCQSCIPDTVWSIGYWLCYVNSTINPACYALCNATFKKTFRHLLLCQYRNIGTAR
Chain of Dual specificity protein phosphatase 6 (Homo sapiens) (Q16828 whole entry, looked up): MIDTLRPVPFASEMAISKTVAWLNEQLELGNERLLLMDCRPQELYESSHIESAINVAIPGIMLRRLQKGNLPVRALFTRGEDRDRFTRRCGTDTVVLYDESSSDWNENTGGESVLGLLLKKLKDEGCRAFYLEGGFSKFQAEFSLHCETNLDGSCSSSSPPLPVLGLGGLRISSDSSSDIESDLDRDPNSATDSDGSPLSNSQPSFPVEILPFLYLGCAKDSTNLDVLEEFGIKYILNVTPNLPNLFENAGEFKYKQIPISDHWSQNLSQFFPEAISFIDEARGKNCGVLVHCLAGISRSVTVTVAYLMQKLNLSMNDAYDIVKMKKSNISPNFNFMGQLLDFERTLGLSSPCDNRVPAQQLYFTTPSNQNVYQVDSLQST
Chain of Voltage-gated potassium channel subunit beta-2 (Rattus norvegicus) (P62483 whole entry, looked up): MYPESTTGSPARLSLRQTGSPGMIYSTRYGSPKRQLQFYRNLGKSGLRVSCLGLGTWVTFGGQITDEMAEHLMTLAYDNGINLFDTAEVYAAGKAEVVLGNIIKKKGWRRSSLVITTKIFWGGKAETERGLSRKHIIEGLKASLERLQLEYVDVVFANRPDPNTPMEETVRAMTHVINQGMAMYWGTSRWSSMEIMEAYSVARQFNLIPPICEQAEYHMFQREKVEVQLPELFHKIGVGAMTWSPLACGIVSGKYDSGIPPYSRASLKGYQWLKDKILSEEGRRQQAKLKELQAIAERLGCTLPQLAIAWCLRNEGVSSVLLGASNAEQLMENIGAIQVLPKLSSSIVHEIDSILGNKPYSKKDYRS

Take `COc1ccc(C2=CC(c3ccc(C)cc3)n3nnnc3N2)cc1` (stereo unspecified): the cell count in [1] is 524. Besides, the inhibition in assay [1] is -9.2% (inactive); in assay [2] it was 29.9% (inactive); in assay [4] it was -9.91% (inactive); in [9], -5.34% (inactive). The same compound came in with a nuclei count in assay [2] of 186%. The z-score was -0.166 in [3] (setting [10]), -0.102 in assay [3] (setting [11]) and 0.752 in assay [3] (setting [12]). The fluorescence slope in assay [5] was -0.294 (inactive); in [7] it was 0.00566 (inactive). Also, in assay [6], the NADPH fluorescence slope is -4.1e-05 (inactive). The call in assay [8] was inactive.
Turning to `CCOc1ccc(N=C(NC#N)SCC(=O)NC2CC2)cc1`, in assay [1], the cell count turned out to be 613. For the same compound, the inhibition in assay [1] was -1.5% (inactive); in assay [2], -40.6% (inactive); in [4], -2.29% (inactive); in [9], -3.68% (inactive). The compound also displayed a nuclei count in assay [2] of 161%. In addition, the values for the z-score in assay [3] (setting [10]), in assay [3] (setting [11]) and in [3] (setting [12]) were 0.193, 0.708 and 0.295, respectively. The fluorescence slope in assay [5] was -0.491 (inactive); in assay [7], 0.00628 (inactive). For the same compound, the NADPH fluorescence slope in assay [6] is -4.8e-05 (inactive). Besides, the compound was classed as inactive in assay [8].
For `O=S(=O)(c1cccc(-c2csc(-c3ccccc3)n2)c1)N1CCOCC1`, in assay [1], the cell count was 681. In addition, the inhibition in assay [1] is -6% (inactive); in [2] it was 21.6% (inactive); in assay [4], -2.29% (inactive); in assay [9], 25.2% (inactive). In addition, the nuclei count in assay [2] came out at 172%. Besides, the values for the z-score in [3] (setting [10]), in [3] (setting [11]) and in [3] (setting [12]) were -0.667, -0.235 and -0.477, respectively. For the same compound, the fluorescence slope is -0.452 (inactive) in assay [5] and 0.00515 (inactive) in assay [7]. Further, in assay [6], the NADPH fluorescence slope is -5.8e-05 (inactive). Besides, in [8], the compound was called inactive.
On to `CSc1nc2sc3c(c2c2nnnn12)CCCC3`, for which, in assay [1], the cell count was 506. Besides, the inhibition in assay [1] is -14.9% (inactive); in assay [2], -77.3% (inactive); in assay [4] it was -5.81% (inactive); in assay [9] it was 31% (inactive). In addition, the nuclei count in assay [2] was found to be 118%. Besides, the z-score in [3] (setting [10]) was 0.676; in assay [3] (setting [11]), -0.0981; in assay [3] (setting [12]), -1.25. Further, the values for the fluorescence slope in assay [5] and in [7] were -0.455 (inactive) and 0.00421 (inactive), respectively. In assay [6], the NADPH fluorescence slope is -7.9e-06 (inactive). For the same compound, the result in assay [8] was inactive.
For the compound `COC(=O)c1cc(Br)c(=O)n(Cc2ccco2)c1`, the cell count in assay [1] was found to be 518. Moreover, the inhibition in assay [1] is -0.8% (inactive); in assay [2] it was 34.7% (inactive); in [4], 1.9e-07% (inactive); in assay [9] it was -6.69% (inactive). This compound returned a nuclei count in [2] of 159%. In addition, the z-score in assay [3] (setting [10]) is -0.341; in assay [3] (setting [11]), 0.91; in assay [3] (setting [12]), -1.02. Further, the fluorescence slope is -0.411 (inactive) in [5] and 0.00519 (inactive) in assay [7]. For the same compound, in assay [6], the NADPH fluorescence slope was -3.2e-05 (inactive). The call in [8] was inactive.
As for `N#Cc1c2c(c(-c3ccccc3)[nH]c1=O)CCCC2`, in [1], the cell count worked out at 580. The inhibition was -9.4% (inactive) in assay [1], -88.6% (inactive) in [2], 16.5% (inactive) in assay [4] and -4.11% (inactive) in [9]. Moreover, the nuclei count in assay [2] was 140%. The z-score was -0.665 in assay [3] (setting [10]), -0.156 in assay [3] (setting [11]) and -4.21 in assay [3] (setting [12]). Further, the values for the fluorescence slope in [5] and in assay [7] were -0.377 (inactive) and 0.00448 (inactive), respectively. The NADPH fluorescence slope in assay [6] is -0.000105 (inactive). Also, in [8], the compound was called inactive.
For `Cc1cccc(-n2ncc3c(NCc4ccco4)ncnc32)c1`, the cell count in assay [1] is 648. Also, the inhibition was -12.5% (inactive) in assay [1], -84.2% (inactive) in assay [2], 11.4% (inactive) in assay [4] and 2.88% (inactive) in assay [9]. Besides, in [2], the nuclei count came to 165%. The z-score in assay [3] (setting [10]) is 0.86; in assay [3] (setting [11]), -0.2; in assay [3] (setting [12]) it was -0.239. The figures for the fluorescence slope in assay [5] and in assay [7] were -0.385 (inactive) and 0.00641 (inactive), respectively. For the same compound, the NADPH fluorescence slope in assay [6] is -4.7e-05 (inactive). The compound was classed as inactive in assay [8].

(Values after PubChem BioAssay.)
